IC50 data for eleven compounds are collected here from ChEMBL document CHEMBL1806437, “Design, synthesis and antileishmanial in vitro activity of new series of chalcones-like compounds: a molecular hybridization approach” (Bioorg Med Chem, 2011).

The test system of one assay is Leishmania chagasi. Description: Antileishmanial activity against Leishmania chagasi MCAN/BR/99/JP15 promastigotes after 72 hrs by cell counting using Neubauer chamber. In kind it is functional, organism-based. The following applies: MCAN/BR/99/JP15, 72 h. An outline of the steps:
(§1)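 Log-phase promastigotes seeded at 1 × 10⁶ parasites/mL in Schneider's Drosophila medium with 20% FBS, streptomycin and penicillin (100 U/mL), 26 °C, with or without a range of compound concentrations; Glucantime and amphotericin B as reference controls. At 72 h cells fixed in citric acid/NaCl/formalin isotonic solution and counted microscopically; IC50/72 h by probit regression.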

The subject of a further assay is Leishmania amazonensis. Briefly: Antileishmanial activity against Leishmania amazonensis MHOM/IFLA/BR/67/PH8 promastigotes after 72 hrs by cell counting using Neubauer chamber. In kind it is functional, organism-based. The following applies: MHOM/IFLA/BR/67/PH8, 72 h. An outline of the steps:
as §1

`C=C(C(=O)Oc1ccccc1C(=O)OC)C(O)c1ccccc1[N+](=O)[O-]` (configuration not stated): the IC50 (commonly the midpoint of a concentration-inhibition curve) was determined as 10.1 µM in the assay on Leishmania chagasi and 7.65 µM in the assay with Leishmania amazonensis.
Regarding `C=C(C(=O)Oc1ccccc1C(=O)OC)C(O)c1cccc([N+](=O)[O-])c1` (configuration not stated), the IC50 in the assay on Leishmania chagasi stood at 40.6 µM; in the assay with Leishmania amazonensis, 22.9 µM.
On the same counts, the results for `C=C(C(=O)Oc1ccccc1C(=O)OC)C(O)c1ccc([N+](=O)[O-])cc1` (configuration not stated) are 57.3 µM and 11.3 µM.
On the same counts, the results for `C=C(C(=O)Oc1ccccc1C(=O)OC)C(O)c1ccncc1` (configuration not stated) are 33.4 µM and 23.8 µM.
On the same counts, the results for `C=C(C(=O)Oc1ccccc1C(=O)OC)C(O)c1cccnc1` (configuration not stated) are 38.7 µM and 31.2 µM.
For `C=C(C(=O)Oc1ccccc1C(=O)OC)C(O)c1ccc(Br)cc1` (configuration not stated), the half-inhibitory concentration (IC50) was determined as 43 µM with Leishmania chagasi and 22 µM in the assay on Leishmania amazonensis.
On the same counts, the results for `C=C(C(=O)Oc1ccccc1C(=O)OC)C(O)c1ccc2ccccc2c1` (configuration not stated) are 41.4 µM and 9 µM.
On the same counts, the results for `C=C(CCC(=O)Oc1ccccc1C(=O)OC)C(=O)Oc1ccccc1C(=O)OC` are 49.1 µM and 22.4 µM.
On the same counts, the results for `C[C@@H]1[C@H](O)[C@@H](C)/C=C/C=C/C=C/C=C/C=C/C=C/C=C/[C@H](O[C@@H]2O[C@H](C)[C@@H](O)[C@H](N)[C@@H]2O)C[C@@H]2O[C@](O)(C[C@@H](O)C[C@@H](O)[C@H](O)CC[C@@H](O)C[C@@H](O)CC(=O)O[C@H]1C)C[C@H](O)[C@H]2C(=O)O` [AMPHOTERICIN B] are 0.69 µM and 0.12 µM.
`C=CC(=O)Oc1ccccc1C(=O)OC` [METHYL SALICYLATE ACRYLIC ESTER]: the IC50 is 119 µM in the assay with Leishmania chagasi and 108 µM with Leishmania amazonensis.
On the same counts, the results for `COC(=O)c1ccccc1O` [METHYL SALICYLATE] are 261 µM and 228 µM.
